B1: 6 × His-HIV-1 IN (wild type full-length HIV-1 integrase) (enzyme)
chain: FLDGIDKAQEEHEKYHSNWRAMASDFNLPPVVAKEIVASCDKCQLKGEAMHGQVDCSPGIWQLDCTHLEGKVILVAVHVASGYIEAEVIPAETGQETAYFLLKLAGRWPVKTVHTDNGSNFTSTTVKAACWWAGIKQEFGIPYNPQSQGVIESMNKELKKIIGQVRDQAEHLKTAVQMAVFIHNFKRKGGIGGYSAGERIVDIIATDIQTKELQKQITKIQNFRVYYRDSRDPVWKGPAKLLWKGEGAVVIQDNSDIKVVPRRKAKIIRDYGKQMAGDDCVASRQDED

Legend:
full-length HIV-1 IN = full-length HIV-1 IN (Human immunodeficiency virus type 1 group M subtype B, UniProt P12497); test: DLS analysis of IN multimerization; type: biochemical; conditions: 500 nM BI/D or 3 µM LEDGF/p75 added to 200 nM IN, 30 min
How it was run: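 Recombinant full-length HIV-1 IN, E. coli-expressed with His or FLAG tag, at 200 nM in filtered 50 mM HEPES pH 7.4, 2 mM DTT, 2 mM MgCl2, 1 M NaCl. Test compound (500 nM) or LEDGF/p75 (3 µM) was added for 30 min. In a sequential arm, compound was added for 30 min, then LEDGF/p75 for 30 min more. DLS was recorded at 25 °C and particle size distribution calculated.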

[1] = molecular target: FLAG-LEDGF/p75 (full length) (UniProt O75475 1-530); test: AlphaScreen or HTRF
Sequence of FLAG-LEDGF/p75 (full length) (O75475 whole entry): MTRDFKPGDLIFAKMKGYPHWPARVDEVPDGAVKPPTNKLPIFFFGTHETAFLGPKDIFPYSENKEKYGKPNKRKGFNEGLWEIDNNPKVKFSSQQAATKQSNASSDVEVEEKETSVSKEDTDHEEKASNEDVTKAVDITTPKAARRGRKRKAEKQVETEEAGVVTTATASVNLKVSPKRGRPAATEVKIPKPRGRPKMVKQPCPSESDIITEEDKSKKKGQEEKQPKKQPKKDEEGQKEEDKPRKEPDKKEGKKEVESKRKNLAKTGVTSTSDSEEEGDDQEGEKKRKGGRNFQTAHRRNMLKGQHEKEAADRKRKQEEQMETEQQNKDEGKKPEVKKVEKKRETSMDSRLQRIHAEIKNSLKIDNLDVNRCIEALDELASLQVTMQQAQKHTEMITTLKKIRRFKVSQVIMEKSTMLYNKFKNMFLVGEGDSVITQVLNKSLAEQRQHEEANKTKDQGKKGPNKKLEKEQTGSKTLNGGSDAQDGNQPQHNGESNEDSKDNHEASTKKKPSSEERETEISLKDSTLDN

Molecule | estimated particle diameter (DLS) after addition to IN (full-length HIV-1 IN) | Kd [1]
LEDGF/p75: cellular chromatin associated protein, cofactor that binds the HIV-1 IN tetramer; recombinant, His or FLAG tagged | ~ 11 nM | –
B1 | – | 3.32 ± 0.31 nM
